Laboratory results reported in ChEMBL document CHEMBL3864175, “Sulfonamides as Selective NaV1.7 Inhibitors: Optimizing Potency and Pharmacokinetics to Enable in Vivo Target Engagement” (ACS Med Chem Lett, 2016).
pIC50, pKi: −log10 of the molar value.

Columns and labels:
[1] = target: T1, Sodium channel protein type 9 subunit alpha (Homo sapiens, UniProt Q15858); test: Inhibition of human Nav1.7 expressed in HEK293 cells assessed as inhibition of sodium current at holding potential of -125 mV measured for 3 to 5 mins by whole cell voltage clamp method; format: cell-based
[2] = target: Sodium channel protein type 5 subunit alpha (Homo sapiens, UniProt Q14524); test: Inhibition of human Nav1.5 expressed in HEK293 cells assessed as inhibition of sodium current at holding potential of -125 mV measured for 3 to 5 mins by whole cell voltage clamp method; format: cell-based
[3] = Clearance in rat at 0.5 mg/kg, iv by LC-MS/MS analysis; format: ADME, organism-based; details: in vivo
Method in brief: (§1)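 Male rats, n = 2 per group, dosed intravenously at 0.5 mg/kg as a solution in 100% DMSO. Unbound clearance is derived from total clearance.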

[4] = target: T1, Sodium channel protein type 9 subunit alpha; test: Inhibition of human Nav1.7 in closed state expressed in HEK293 cells assessed as inhibition of sodium current at holding potential of -140 mV measured for 3 to 5 mins by whole cell voltage clamp method; format: cell-based
Method in brief: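 Closed-state (fully non-inactivated) protocol: inhibition was measured with cells held at −140 mV, for comparison with protocols using inactivating depolarizations.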

[5] = target: T1, Sodium channel protein type 9 subunit alpha; test: Inhibition of human Nav1.7 expressed in HEK293 cells assessed as inhibition of sodium current at holding potential of -60 mV measured for 3 to 5 mins by whole cell voltage clamp method; format: cell-based
[6] = target: T2, Sodium channel protein type 9 subunit alpha (Mus musculus, UniProt Q62205); test: Inhibition of 20% inactivated mouse Nav1.7 expressed in HEK293 cells assessed as inhibition of sodium current measured for 3 to 5 mins by whole cell voltage clamp method; format: cell-based
Method in brief: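 Mouse NaV1.7 was stably transfected into HEK293 cells. Block was measured with cells depolarized to a voltage that gave 20% channel inactivation.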

[7] = Inhibition of 20% inactivated dog Nav1.7 expressed in HEK293T cells assessed as inhibition of sodium current measured for 3 to 5 mins by whole cell voltage clamp method; format: cell-based; details: HEK-293T
Method in brief: (§2)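 Electrophysiological block was measured with cells depolarized to a voltage that gave 20% channel inactivation, as opposed to a fully non-inactivated (closed) holding condition.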

[8] = Inhibition of 20% inactivated cynomolgus monkey Nav1.7 expressed in HEK293T cells assessed as inhibition of sodium current measured for 3 to 5 mins by whole cell voltage clamp method; format: cell-based; details: Macaca fascicularis, HEK-293T; method in brief: as §2
[9] = target: T2, Sodium channel protein type 9 subunit alpha; test: Inhibition of 20% inactivated Nav1.7 in C57BL/6 mouse DRG neurons assessed as inhibition of sodium currents in presence of TTX by whole cell patch clamp assay
Method in brief: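 Electrophysiology of TTX-sensitive sodium channels recorded from the cell bodies of sensory neurons freshly dissociated from mouse dorsal root ganglia.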

[10] = target: Sodium channel protein type 2 subunit alpha (Homo sapiens, UniProt Q99250); test: Inhibition of 20% inactivated human Nav1.2 expressed in CHO cells assessed as inhibition of peak inward current by whole cell patch clamp method; format: cell-based
[11] = target: Sodium channel protein type 3 subunit alpha (Homo sapiens, UniProt Q9NY46); test: Inhibition of 20% inactivated human Nav1.3 expressed in CHO cells assessed as inhibition of peak inward current by whole cell patch clamp method; format: cell-based
[12] = target: Sodium channel protein type 4 subunit alpha (Homo sapiens, UniProt P35499); test: Inhibition of 20% inactivated human Nav1.4 expressed in HEK293 cells assessed as inhibition of peak inward current by whole cell patch clamp method; format: cell-based
[13] = target: Sodium channel protein type 10 subunit alpha (Homo sapiens, UniProt Q9Y5Y9); test: Inhibition of 20% inactivated human Nav1.8 expressed in CHO cells assessed as inhibition of TTX-resistant current by whole cell patch clamp method; format: cell-based
[14] = target: Voltage-gated inwardly rectifying potassium channel KCNH2 (Homo sapiens, UniProt Q12809); test: Displacement of [3H]dofetilide from human ERG expressed in HEK293 cell membranes measured after 90 mins by TopCount scintillation counting method
[15] = Selectivity index, ratio of IC50 for human Nav1.5 expressed in HEK293 cells to IC50 for human Nav 1.7 expressed in HEK293 cells
[16] = Clearance in dog at 0.5 mg/kg, iv by LC-MS/MS analysis; format: ADME, organism-based, Canis lupus familiaris; details: in vivo
[17] = Unbound clearance in dog at 0.5 mg/kg, iv by LC-MS/MS analysis; format: ADME, organism-based, Canis lupus familiaris; details: in vivo
Method in brief: (§3)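 Dogs dosed intravenously at 0.5 mg/kg in 30% HPBCD/70% water, brought to pH 10 with KOH.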

[18] = Volume of distribution at steady state in rat at 0.5 mg/kg, iv by LC-MS/MS analysis; format: ADME, organism-based; details: in vivo, read-out: Vdss; method in brief: as §1
[19] = Volume of distribution at steady state in dog at 0.5 mg/kg, iv by LC-MS/MS analysis; format: ADME, organism-based, Canis lupus familiaris; details: in vivo; method in brief: as §3
[20] = Cmax in rat at 10 mg/kg, po by LC-MS/MS analysis; format: ADME, organism-based; set-up: dose 10 mg/kg, route oral; details: in vivo
Method in brief: (§4)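 Rats dosed orally at 10 mg/kg as a solution in 30% HPBCD/70% water, brought to pH 10 with KOH.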

[21] = Cmax in dog at 1.7 mg/kg, po by LC-MS/MS analysis; format: ADME, organism-based, Canis lupus familiaris; set-up: dose 1.7 mg/kg, route oral; details: in vivo
Method in brief: (§5)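 Dogs given a 1.7 mg/kg oral dose as a solution in 30% HPBCD/70% water/KOH at pH = 10; plasma parameters derived from this oral dosing, with the iv dose at 0.5 mg/kg in the same vehicle.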

[22] = Tmax in rat at 10 mg/kg, po by LC-MS/MS analysis; format: ADME, organism-based; details: in vivo; method in brief: as §4
[23] = Tmax in dog at 1.7 mg/kg, po by LC-MS/MS analysis; format: ADME, organism-based, Canis lupus familiaris; details: in vivo; method in brief: as §5
[24] = Oral bioavailability in rat at 10 mg/kg by LC-MS/MS analysis; format: ADME, organism-based; details: in vivo; method in brief: as §4
[25] = Oral bioavailability in dog at 1.7 mg/kg by LC-MS/MS analysis; format: ADME, organism-based, Canis lupus familiaris; details: in vivo; method in brief: as §5
[26] = Drug excretion in bile duct cannulated Sprague-Dawley rat feces assessed as parent compound at 1 mg/kg, iv administered through catheter measured up to 24 hrs by LC-MS/MS analysis; format: ADME, organism-based; details: faeces, read-out: Drug excretion
Mus musculus [27] = test: Antipruritic activity in histamine-induced scratching C57BL/6 mouse model assessed as reduction in scratching bouts administered orally 120 mins prior to histamine challenge measured after 30 mins relative to vehicle-treated control; format: functional
Method in brief: (§6)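 Male C57BL/6 mice dosed orally 120 min before intradermal histamine. Scratching bouts counted over 30 min and compared with vehicle by one-way ANOVA with Dunnett's test. Total and unbound plasma levels taken 30 min after histamine.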

[28] = Drug uptake in plasma of po dosed histamine induced C57BL/6 mouse model of scratching pretreated for 120 mins followed by histamine-challenge measured after 30 mins; format: ADME, organism-based; details: in vivo, 0.5 h; method in brief: as §6
[29] = Unbound plasma concentration in histamine induced C57BL/6 mouse model of scratching at 20 mg/kg, po pretreated for 120 mins followed by histamine-challenge measured after 30 mins; format: ADME, organism-based; details: in vivo, 0.5 h; method in brief: as §6
[30] = Unbound plasma concentration in histamine induced C57BL/6 mouse model of scratching at 60 mg/kg, po pretreated for 120 mins followed by histamine-challenge measured after 30 mins; format: ADME, organism-based; details: in vivo, 0.5 h; method in brief: as §6
Mus musculus [31] = test: Toxicity in C57BL/6 mouse assessed as reduction in locomotor activity at 5 to 60 mg/kg, po measured after 4 hrs by open field movement assay; format: organism-based; details: in vivo

T1 sequence (Q15858 whole entry): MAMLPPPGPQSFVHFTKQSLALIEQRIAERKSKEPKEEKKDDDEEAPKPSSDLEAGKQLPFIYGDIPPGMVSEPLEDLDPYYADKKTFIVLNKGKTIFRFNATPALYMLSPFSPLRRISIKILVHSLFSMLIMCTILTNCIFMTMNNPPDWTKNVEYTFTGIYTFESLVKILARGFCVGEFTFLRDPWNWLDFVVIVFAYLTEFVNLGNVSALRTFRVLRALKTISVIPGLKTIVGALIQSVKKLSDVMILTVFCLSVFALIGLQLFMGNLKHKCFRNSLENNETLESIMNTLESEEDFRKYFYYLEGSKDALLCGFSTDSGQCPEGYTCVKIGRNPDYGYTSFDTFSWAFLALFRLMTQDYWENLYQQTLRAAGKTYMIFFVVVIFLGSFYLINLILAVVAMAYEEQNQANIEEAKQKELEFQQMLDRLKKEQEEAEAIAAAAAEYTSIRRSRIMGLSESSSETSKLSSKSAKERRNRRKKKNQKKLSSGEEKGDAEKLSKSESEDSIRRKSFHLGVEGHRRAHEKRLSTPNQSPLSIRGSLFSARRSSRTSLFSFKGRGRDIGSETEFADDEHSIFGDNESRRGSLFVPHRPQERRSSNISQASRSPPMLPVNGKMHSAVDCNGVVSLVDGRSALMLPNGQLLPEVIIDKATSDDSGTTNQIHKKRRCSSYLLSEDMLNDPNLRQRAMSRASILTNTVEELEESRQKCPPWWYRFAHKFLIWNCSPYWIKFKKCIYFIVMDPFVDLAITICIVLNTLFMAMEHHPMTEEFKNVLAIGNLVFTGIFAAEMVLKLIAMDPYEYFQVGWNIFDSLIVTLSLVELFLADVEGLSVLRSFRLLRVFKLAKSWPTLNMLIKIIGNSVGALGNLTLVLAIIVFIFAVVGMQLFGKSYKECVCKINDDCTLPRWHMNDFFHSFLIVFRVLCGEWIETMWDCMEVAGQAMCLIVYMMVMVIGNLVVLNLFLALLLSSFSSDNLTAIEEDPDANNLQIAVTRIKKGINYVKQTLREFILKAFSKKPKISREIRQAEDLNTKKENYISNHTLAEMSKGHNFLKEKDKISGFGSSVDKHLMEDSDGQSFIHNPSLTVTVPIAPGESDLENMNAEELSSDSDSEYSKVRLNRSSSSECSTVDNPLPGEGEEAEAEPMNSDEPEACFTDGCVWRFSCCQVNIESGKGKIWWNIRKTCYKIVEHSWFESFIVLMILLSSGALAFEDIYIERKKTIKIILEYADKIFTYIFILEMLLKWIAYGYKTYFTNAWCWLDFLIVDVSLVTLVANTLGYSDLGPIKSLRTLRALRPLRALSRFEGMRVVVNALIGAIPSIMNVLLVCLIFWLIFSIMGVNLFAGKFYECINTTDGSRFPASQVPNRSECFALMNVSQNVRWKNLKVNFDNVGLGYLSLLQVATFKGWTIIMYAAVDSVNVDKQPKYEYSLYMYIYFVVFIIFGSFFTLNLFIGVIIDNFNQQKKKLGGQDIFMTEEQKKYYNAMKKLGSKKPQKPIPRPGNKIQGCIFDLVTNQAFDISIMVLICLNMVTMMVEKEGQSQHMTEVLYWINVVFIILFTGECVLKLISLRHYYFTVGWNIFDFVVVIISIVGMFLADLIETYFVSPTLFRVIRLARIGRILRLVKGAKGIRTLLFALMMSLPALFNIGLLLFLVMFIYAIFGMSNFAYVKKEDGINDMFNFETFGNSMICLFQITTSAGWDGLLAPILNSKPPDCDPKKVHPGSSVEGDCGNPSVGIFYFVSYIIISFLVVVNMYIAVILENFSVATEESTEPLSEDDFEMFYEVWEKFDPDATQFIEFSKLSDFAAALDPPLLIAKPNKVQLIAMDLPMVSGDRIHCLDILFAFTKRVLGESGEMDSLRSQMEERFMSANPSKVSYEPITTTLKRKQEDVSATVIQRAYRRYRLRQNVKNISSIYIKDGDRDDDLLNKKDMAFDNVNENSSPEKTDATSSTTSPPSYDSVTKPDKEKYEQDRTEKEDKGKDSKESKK
T2 sequence (Q62205 whole entry): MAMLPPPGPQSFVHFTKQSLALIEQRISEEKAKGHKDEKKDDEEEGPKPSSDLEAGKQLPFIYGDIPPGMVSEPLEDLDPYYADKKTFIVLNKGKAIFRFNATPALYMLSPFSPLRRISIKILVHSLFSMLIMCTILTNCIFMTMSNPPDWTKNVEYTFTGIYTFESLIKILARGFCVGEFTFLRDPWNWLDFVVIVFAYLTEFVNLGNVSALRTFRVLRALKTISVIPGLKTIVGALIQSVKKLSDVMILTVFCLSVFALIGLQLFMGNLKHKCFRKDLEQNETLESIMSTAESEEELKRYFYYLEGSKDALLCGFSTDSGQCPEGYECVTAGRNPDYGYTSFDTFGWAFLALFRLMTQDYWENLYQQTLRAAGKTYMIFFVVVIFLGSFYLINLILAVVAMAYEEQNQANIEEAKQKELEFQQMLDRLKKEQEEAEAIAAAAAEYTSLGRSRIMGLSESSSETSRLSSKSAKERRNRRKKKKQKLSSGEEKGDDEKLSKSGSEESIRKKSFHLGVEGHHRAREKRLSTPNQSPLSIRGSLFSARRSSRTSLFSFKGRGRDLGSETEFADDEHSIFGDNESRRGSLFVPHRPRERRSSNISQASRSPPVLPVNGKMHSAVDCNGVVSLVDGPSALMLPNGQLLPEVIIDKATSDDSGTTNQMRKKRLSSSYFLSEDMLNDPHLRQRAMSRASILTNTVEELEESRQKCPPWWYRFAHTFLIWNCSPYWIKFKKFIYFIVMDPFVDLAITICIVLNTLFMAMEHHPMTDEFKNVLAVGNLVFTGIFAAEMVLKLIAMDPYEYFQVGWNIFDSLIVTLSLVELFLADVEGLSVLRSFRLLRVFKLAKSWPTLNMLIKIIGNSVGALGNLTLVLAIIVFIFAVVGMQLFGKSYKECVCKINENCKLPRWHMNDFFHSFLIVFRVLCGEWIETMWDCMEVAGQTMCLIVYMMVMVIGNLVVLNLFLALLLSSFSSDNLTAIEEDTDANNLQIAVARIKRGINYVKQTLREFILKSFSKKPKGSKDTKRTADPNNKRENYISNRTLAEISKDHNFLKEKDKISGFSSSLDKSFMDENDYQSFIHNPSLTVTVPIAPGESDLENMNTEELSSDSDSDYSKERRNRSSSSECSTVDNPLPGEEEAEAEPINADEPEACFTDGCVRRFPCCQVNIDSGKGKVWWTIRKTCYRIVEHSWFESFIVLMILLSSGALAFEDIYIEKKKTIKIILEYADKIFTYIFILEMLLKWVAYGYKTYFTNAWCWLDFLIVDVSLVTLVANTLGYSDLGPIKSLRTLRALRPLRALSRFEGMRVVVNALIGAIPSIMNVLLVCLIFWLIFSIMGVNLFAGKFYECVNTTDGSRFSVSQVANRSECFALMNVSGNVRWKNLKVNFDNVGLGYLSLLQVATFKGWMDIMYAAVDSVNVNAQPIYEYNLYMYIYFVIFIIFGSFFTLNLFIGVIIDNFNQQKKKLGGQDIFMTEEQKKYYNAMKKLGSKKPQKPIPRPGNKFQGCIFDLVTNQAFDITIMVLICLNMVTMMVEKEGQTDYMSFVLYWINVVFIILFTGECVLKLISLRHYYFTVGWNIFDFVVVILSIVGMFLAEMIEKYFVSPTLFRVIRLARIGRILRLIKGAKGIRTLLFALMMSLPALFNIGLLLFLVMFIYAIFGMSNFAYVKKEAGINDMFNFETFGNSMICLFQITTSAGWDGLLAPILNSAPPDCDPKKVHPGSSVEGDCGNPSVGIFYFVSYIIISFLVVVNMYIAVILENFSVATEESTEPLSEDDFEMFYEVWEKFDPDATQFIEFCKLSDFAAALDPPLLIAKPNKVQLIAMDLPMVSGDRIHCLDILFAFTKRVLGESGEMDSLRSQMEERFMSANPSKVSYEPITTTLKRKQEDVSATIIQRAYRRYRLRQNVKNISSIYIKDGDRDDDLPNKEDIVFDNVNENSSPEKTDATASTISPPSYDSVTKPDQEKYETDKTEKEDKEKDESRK
Chain of Voltage-gated inwardly rectifying potassium channel KCNH2 (Q12809 whole entry): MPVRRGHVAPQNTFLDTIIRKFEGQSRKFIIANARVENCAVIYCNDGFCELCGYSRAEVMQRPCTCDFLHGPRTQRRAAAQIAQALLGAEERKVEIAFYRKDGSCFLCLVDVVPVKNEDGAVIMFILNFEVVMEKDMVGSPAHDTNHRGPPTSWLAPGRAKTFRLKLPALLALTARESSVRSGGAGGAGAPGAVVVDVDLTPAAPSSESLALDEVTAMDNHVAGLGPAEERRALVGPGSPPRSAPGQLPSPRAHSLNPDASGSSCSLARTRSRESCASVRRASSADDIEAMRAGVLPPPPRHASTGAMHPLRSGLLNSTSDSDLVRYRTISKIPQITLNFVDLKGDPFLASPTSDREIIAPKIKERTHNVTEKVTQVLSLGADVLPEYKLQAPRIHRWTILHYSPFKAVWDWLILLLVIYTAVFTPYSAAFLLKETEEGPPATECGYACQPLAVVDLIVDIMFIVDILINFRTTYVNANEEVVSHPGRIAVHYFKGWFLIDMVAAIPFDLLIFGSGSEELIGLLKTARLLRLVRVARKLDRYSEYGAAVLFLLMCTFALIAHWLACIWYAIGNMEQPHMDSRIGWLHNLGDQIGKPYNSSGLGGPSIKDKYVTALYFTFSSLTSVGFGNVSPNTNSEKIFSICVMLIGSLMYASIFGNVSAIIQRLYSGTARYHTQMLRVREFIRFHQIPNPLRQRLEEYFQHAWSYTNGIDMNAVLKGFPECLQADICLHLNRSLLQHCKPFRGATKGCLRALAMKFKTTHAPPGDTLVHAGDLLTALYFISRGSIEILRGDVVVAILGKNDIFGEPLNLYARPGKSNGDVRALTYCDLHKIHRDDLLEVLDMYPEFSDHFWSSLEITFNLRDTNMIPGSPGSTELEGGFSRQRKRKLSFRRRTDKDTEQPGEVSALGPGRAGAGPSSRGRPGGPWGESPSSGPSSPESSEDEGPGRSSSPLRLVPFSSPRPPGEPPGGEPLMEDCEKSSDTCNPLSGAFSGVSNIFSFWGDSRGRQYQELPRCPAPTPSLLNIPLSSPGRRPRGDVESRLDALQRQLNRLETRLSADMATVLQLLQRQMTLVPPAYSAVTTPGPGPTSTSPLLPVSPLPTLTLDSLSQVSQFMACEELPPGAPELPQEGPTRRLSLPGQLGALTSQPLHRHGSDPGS

COc1cc(C(F)(F)F)ccc1-c1ncnc2cc(S(=O)(=O)Nc3nccs3)ccc12
pIC50 [1]: 6.80 | pIC50 [2]: < 4.52 | clearance [3]: 9 mL/min/kg | pIC50 [4]: 5.14 | pIC50 [5]: 8.05 | pIC50 [6]: 6.74 | pIC50 [7]: 6.74 | pIC50 [8]: 6.80 | pIC50 [9]: 6.89 | pIC50 [10]: 5.68 | pIC50 [11]: 4.68 | pIC50 [12]: 4.77 | pIC50 [13]: < 4.52 | pKi [14]: < 4.52 | Ratio IC50 [15]: >100 | clearance [16]: 0.217 mL/min/kg | CL free [17]: 17 mL/min/kg | Vd [18]: 1.5 L | Vd [19]: 0.31 L/kg | Cmax [20]: 3.4 µM | Cmax [21]: 8 µM | Tmax [22]: 1.7 h | Tmax [23]: 2.3 h | bioavailability [24]: 100% | bioavailability [25]: 53% | dose excreted at 24 h [26]: 0.6% | Activity (Mus musculus [27]): Dose-dependent effect | Drug uptake [28]: Dose-dependent effect | Cp(f) [29]: 0.76 µM | Cp(f) [30]: 5.1 µM | Activity (Mus musculus [31]): Non-Toxic
